Measured values from article PMC5421626 (Japanese Journal of Clinical Oncology, 2017).
Where two headings read alike, the source gives them in different places. Where a SMILES comes first, the peptide text is derived from it. [ ]: non-standard residue; d: D form. The star is where a group is joined. dPhe(4-NHCONH2) = NC(=O)Nc1ccc(C[C@@H](N)C(=O)O)cc1; Dihydroorotyl(S) = O=C1C[C@@H](C(=O)*)NC(=O)N1; dPhe(4-Cl) = N[C@H](Cc1ccc(Cl)cc1)C(=O)O; Phe(4-NH2) = Nc1ccc(C[C@H](N)C(=O)O)cc1; d2Nal = N[C@H](Cc1ccc2ccccc2c1)C(=O)O; Lys(iPr) = CC(C)NCCCC[C@H](N)C(=O)O; d3Pal = N[C@H](Cc1cccnc1)C(=O)O

Columns and labels:
serum testosterone [1] = experiment: Serum testosterone suppression; assay type: in vivo, human (Japanese patients with prostate cancer); conditions: completers–FAS
[2] = system: serum prostate-specific antigen (PSA); experiment: Serum PSA response and PSA failure, Phase II 3-month degarelix study; assay type: in vivo, human (Japanese patients with prostate cancer); conditions: FAS; for median percent change in serum PSA level from baseline to Day 364: range −99.9%
How it was run: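 Randomised 1:1 by minimisation, patients got a subcutaneous 240 mg initial dose, then from Day 28 360 or 480 mg (60 mg/ml) every 84 days for four doses. In the full analysis set, percent change in serum PSA from baseline was calculated at Days 28 and 364. PSA failure (relapse) over Days 0–364 was given as a proportion with two-sided 95% CI, and cumulative incidence by Kaplan–Meier.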

Safety assessment = assay type: in vivo, human (Japanese patients with prostate cancer); conditions: for incidence of serious AEs / incidence of ADRs / overall incidence of AEs: SAF
How it was run: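 The safety set covered all dosed patients, given a subcutaneous 240 mg initial dose, then 360 or 480 mg maintenance every 84 days for 12 months. Recorded were AEs, serious AEs and ADRs (including injection-site reactions), with AEs graded by NCI-CTCAE v4.0, plus biochemistry, hematology, urinalysis, vital signs and 12-lead ECG. Frequencies were tabulated by MedDRA System Organ Class and Preferred Term.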

[3] = Plasma pharmacokinetics of degarelix; assay type: in vivo, human (Japanese patients with prostate cancer); conditions: for GMR (95% CI) of Ctrough values between Days 28 and 364: human plasma, LC-MS/MS, geometric mean ratio, PKAS; for Cmax / Tmax: male, human, plasma, sc
How it was run: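 Patients got a subcutaneous 240 mg (40 mg/ml) initial dose, then 360 or 480 mg (60 mg/ml) every 84 days from Day 28, for four doses. Plasma was sampled every 28 days and assayed by validated LC-MS/MS (LOQ 0.5 ng/ml). Ctrough was taken on Days 28, 112, 196, 280 and 364, and GMRs with 95% CIs were compared. In a subset, samples 3 and 7 days after Day 28 gave Cmax and Tmax. Analysis set: PKAS.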

serum testosterone [4] = conditions: Study CS18, 3-month regimen, cited from earlier work
serum testosterone [5] = conditions: Study CL-0003, 1-month regimen, cited from earlier work
serum PSA = conditions: Study CL-0003, 1-month regimen, cited from earlier work

CC(=O)N[C@H](Cc1ccc2ccccc2c1)C(=O)N[C@H](Cc1ccc(Cl)cc1)C(=O)N[C@H](Cc1cccnc1)C(=O)N[C@@H](CO)C(=O)N[C@@H](Cc1ccc(NC(=O)[C@@H]2CC(=O)NC(=O)N2)cc1)C(=O)N[C@H](Cc1ccc(NC(N)=O)cc1)C(=O)N[C@@H](CC(C)C)C(=O)N[C@@H](CCCCNC(C)C)C(=O)N1CCC[C@H]1C(=O)N[C@H](C)C(N)=O [degarelix] (Ac-[d2Nal][dPhe(4-Cl)][d3Pal]S[Phe(4-NH2)](Dihydroorotyl(S))[dPhe(4-NHCONH2)]L[Lys(iPr)]P[dA]-NH2)
proportion of patients with a serum testosterone level ≤0.5 ng/ml from Days 28 to 364 (serum testosterone [1]; 360 mg group, 95% CI 76.85–94.45%): 87.50% | proportion of patients with a serum testosterone level ≤0.5 ng/ml from Days 28 to 364 (serum testosterone [1]; 480 mg group, 95% CI 89.92–99.65%): 97.10% | median percent change in serum PSA level from baseline to Day 28 ([2]; 360 mg group (after 240 mg initial dose)): −70.4% | proportion of patients with PSA failure (serum PSA relapse) from baseline to Day 364 ([2]; 360 mg group): 2.7% | median percent change in serum PSA level from baseline to Day 364 ([2]; 360 mg group, −51.3%): −95.05% | median percent change in serum PSA level from baseline to Day 28 ([2]; 480 mg group (after 240 mg initial dose)): −79.9% | proportion of patients with PSA failure (serum PSA relapse) from baseline to Day 364 ([2]; 480 mg group): 1.3% | median percent change in serum PSA level from baseline to Day 364 ([2]; 480 mg group, −44.0%): −96.43% | patients with AEs related to injection site reactions (Safety assessment; 360 mg group): 50.0% | incidence of serious AEs (Safety assessment; 360 mg group, 13/76): 17.1% | incidence of ADRs (Safety assessment; 360 mg group, 68/76): 89.5% | overall incidence of AEs (Safety assessment; 360 mg group, 72/76): 94.7% | deaths (patients) (Safety assessment; 360 mg group, suicide after initial dose, before maintenance dose): One | patients with AEs related to injection site reactions (Safety assessment; 480 mg group): 60.5% | patients with marked increase (≥480 ms) in QTcF on Day 364 (Safety assessment; 480 mg group, 12-lead electrocardiogram): one | incidence of serious AEs (Safety assessment; 480 mg group, 7/76): 9.2% | incidence of ADRs (Safety assessment; 480 mg group, 71/76): 93.4% | overall incidence of AEs (Safety assessment; 480 mg group, 73/76): 96.1% | patients who discontinued the treatment because of injection site reactions (Safety assessment; both groups): no patient | severity of injection site reactions (Safety assessment; both groups, NCI-CTCAE v4.0): mild or moderate (Grade 1 or 2) | GMR (95% CI) of Ctrough values between Days 28 and 364 ([3]; 360 mg group): 1.258 (1.114–1.421) | GMR (95% CI) of Ctrough values between Days 28 and 364 ([3]; 480 mg group): 1.752 (1.589–1.932) | steady state of plasma concentration ([3]; both dose groups (360 and 480 mg every 84 days)): did not achieve steady state by Day 364 | Cmax ([3]; 360 mg): 74.7 ± 30 ng/mL | Tmax ([3]; 360 mg): 71.3 h | Cmax ([3]; 480 mg): 98.5 ± 31.7 ng/mL | Tmax ([3]; 480 mg): 70.8 h | cumulative probability of serum testosterone ≤0.5 ng/ml (serum testosterone [4]; 360 mg group): 89.0% | cumulative probability of serum testosterone ≤0.5 ng/ml (serum testosterone [4]; 480 mg group): 93.3% | cumulative probability of serum testosterone ≤0.5 ng/ml (serum testosterone [5]; 80 mg maintenance-dose group): 94.5% | cumulative probability of serum testosterone ≤0.5 ng/ml (serum testosterone [5]; 160 mg maintenance-dose group): 95.2% | percent change in PSA at Day 28 (serum PSA; 80 mg maintenance-dose group): –80.14% | percent change in PSA at Day 28 (serum PSA; 160 mg maintenance-dose group): –79.52%
